In brackets after ≈: the same amount, converted by molar mass.
Tested on: Campylobacter jejuni
Assay: Antibacterial activity against bla gene-negative and nitrocefin reaction-positive beta-lactamase harboring Campylobacter jejuni isolate P854 by NCCLS agar doubling dilution method
Type: functional
Method in brief: (§1)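 MICs of β-lactams by agar doubling dilution following the NCCLS (CLSI) Campylobacter Working Group procedure, with C. jejuni NCTC 11168 and C. coli NCTC 11366 as controls. Isolates were from UK poultry flocks. β-Lactamase status was set by Cj0299 PCR (281-bp amplimer) and by a nitrocefin colour change of sonicated lysate within 5 min, or within 30 min on repeat.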

SMILES	MIC [µg/mL]
CC1(C)S[C@@H]2[C@H](NC(=O)[C@H](C(=O)O)c3ccsc3)C(=O)N2[C@H]1C(=O)O [TICARCILLIN]	128 (≈ 333 µM)

Tested on: Campylobacter coli
Assay: Antibacterial activity against bla gene-positive and nitrocefin reaction-positive beta-lactamase harboring Campylobacter coli isolate P321 by NCCLS agar doubling dilution method
Type: functional
Method in brief: as §1

SMILES	MIC [µg/mL]
CC1(C)S[C@@H]2[C@H](NC(=O)[C@H](C(=O)O)c3ccsc3)C(=O)N2[C@H]1C(=O)O [TICARCILLIN]	64 (≈ 166 µM)

Tested on: Campylobacter jejuni
Assay: Antibacterial activity against Campylobacter jejuni isolate P1093 harboring blaOXA-61::cat gene by NCCLS agar doubling dilution method
Type: functional
Method in brief: (§2)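 Agar doubling dilution MICs (NCCLS/CLSI Campylobacter Working Group method) against Cj0299-inactivated mutants. Mutants were made by transforming the C. jejuni isolate with pCI and selecting on Mueller-Hinton agar with 10 μg/ml chloramphenicol for 3–5 days. Chromosomal insertion was confirmed by PCR with Cj0299 and cat primers.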

SMILES	MIC [µg/mL]
CC1(C)S[C@@H]2[C@H](NC(=O)[C@H](C(=O)O)c3ccsc3)C(=O)N2[C@H]1C(=O)O [TICARCILLIN]	8 (≈ 20.8 µM)

Tested on: Campylobacter jejuni
Assay: Antibacterial activity against bla gene-positive and nitrocefin reaction-negative beta-lactamase harboring Campylobacter jejuni isolate P1698 by NCCLS agar doubling dilution method
Type: functional
Method in brief: as §1

SMILES	MIC [µg/mL]
CC1(C)S[C@@H]2[C@H](NC(=O)[C@H](C(=O)O)c3ccsc3)C(=O)N2[C@H]1C(=O)O [TICARCILLIN]	64 (≈ 166 µM)

Tested on: Campylobacter coli
Assay: Antibacterial activity against bla-positive and beta-lactamase-weakly positive Campylobacter coli isolate P1627 by NCCLS agar doubling dilution method
Type: functional
Method in brief: (§3)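 MICs by agar doubling dilution per the NCCLS (now CLSI) Campylobacter Working Group method. Isolates came from UK chicken flocks (feces, ceca or farm environment), 2000–2006. C. jejuni NCTC 11168 and C. coli NCTC 11366 served as control strains. The ampicillin resistance cutoff was 8 μg/ml; BSAC/CLSI Enterobacteriaceae guidelines were used for other agents.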

SMILES	MIC [µg/mL]
CC1(C)S[C@@H]2[C@H](NC(=O)[C@H](C(=O)O)c3ccsc3)C(=O)N2[C@H]1C(=O)O [TICARCILLIN]	64 (≈ 166 µM)

Tested on: Campylobacter jejuni
Assay: Antibacterial activity against bla gene-negative and nitrocefin reaction-negative beta-lactamase harboring Campylobacter jejuni isolate P850 by NCCLS agar doubling dilution method
Type: functional
Method in brief: as §1

SMILES	MIC [µg/mL]
CC1(C)S[C@@H]2[C@H](NC(=O)[C@H](C(=O)O)c3ccsc3)C(=O)N2[C@H]1C(=O)O [TICARCILLIN]	128 (≈ 333 µM)

Tested on: Campylobacter jejuni
Assay: Antibacterial activity against bla gene-positive and nitrocefin reaction-positive beta-lactamase harboring Campylobacter jejuni isolate P1618 by NCCLS agar doubling dilution method
Type: functional
Method in brief: as §1

SMILES	MIC [µg/mL]
CC1(C)S[C@@H]2[C@H](NC(=O)[C@H](C(=O)O)c3ccsc3)C(=O)N2[C@H]1C(=O)O [TICARCILLIN]	64 (≈ 166 µM)

Tested on: Campylobacter jejuni
Assay: Antibacterial activity against bla gene-positive and nitrocefin reaction-positive beta-lactamase harboring Campylobacter jejuni isolate P338 by NCCLS agar doubling dilution method
Type: functional
Method in brief: as §3

SMILES	MIC [µg/mL]
CC1(C)S[C@@H]2[C@H](NC(=O)[C@H](C(=O)O)c3ccsc3)C(=O)N2[C@H]1C(=O)O [TICARCILLIN]	64 (≈ 166 µM)

Tested on: Campylobacter jejuni
Assay: Antibacterial activity against Campylobacter jejuni isolate P270 harboring blaOXA-61::cat gene by NCCLS agar doubling dilution method
Type: functional

SMILES	MIC [µg/mL]
CC1(C)S[C@@H]2[C@H](NC(=O)[C@H](C(=O)O)c3ccsc3)C(=O)N2[C@H]1C(=O)O [TICARCILLIN]	2 (≈ 5.2 µM)

Tested on: Campylobacter jejuni
Assay: Antibacterial activity against bla gene-positive and nitrocefin reaction-positive beta-lactamase harboring Campylobacter jejuni isolate P316 by NCCLS agar doubling dilution method
Type: functional
Method in brief: as §3

SMILES	MIC [µg/mL]
CC1(C)S[C@@H]2[C@H](NC(=O)[C@H](C(=O)O)c3ccsc3)C(=O)N2[C@H]1C(=O)O [TICARCILLIN]	64 (≈ 166 µM)

Tested on: Campylobacter jejuni
Assay: Antibacterial activity against bla gene-negative and nitrocefin reaction-negative beta-lactamase harboring Campylobacter jejuni isolate P835 by NCCLS agar doubling dilution method
Type: functional
Method in brief: as §1

SMILES	MIC [µg/mL]
CC1(C)S[C@@H]2[C@H](NC(=O)[C@H](C(=O)O)c3ccsc3)C(=O)N2[C@H]1C(=O)O [TICARCILLIN]	4 (≈ 10.4 µM)

Tested on: Campylobacter jejuni
Assay: Antibacterial activity against bla gene-positive and nitrocefin reaction-positive beta-lactamase harboring Campylobacter jejuni isolate P790 by NCCLS agar doubling dilution method
Type: functional
Method in brief: as §3

SMILES	MIC [µg/mL]
CC1(C)S[C@@H]2[C@H](NC(=O)[C@H](C(=O)O)c3ccsc3)C(=O)N2[C@H]1C(=O)O [TICARCILLIN]	128 (≈ 333 µM)

Tested on: Campylobacter coli
Assay: Antibacterial activity against Campylobacter coli by NCCLS agar doubling dilution method
Type: functional
Method in brief: (§4)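 MICs by agar doubling dilution following the NCCLS (CLSI) Campylobacter Working Group procedure, applied to ampicillin- and amoxicillin-resistant isolates from UK chicken flocks (2000–2006). C. jejuni NCTC 11168 and C. coli NCTC 11366 served as control strains. Resistance was called at an ampicillin cutoff of 8 μg/ml. Other agents were judged against Enterobacteriaceae guidelines (BSAC, CLSI).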

SMILES	MIC50 [µg/mL]	MIC90 [µg/mL]
Cn1nnnc1SCC1=C(C(=O)O)N2C(=O)[C@@H](NC(=O)[C@H](O)c3ccccc3)[C@H]2SC1 [CEFAMANDOLE]	> 256	> 256
CC1(C)S[C@@H]2[C@H](NC(=O)[C@H](C(=O)O)c3ccsc3)C(=O)N2[C@H]1C(=O)O [TICARCILLIN]	64 (≈ 166 µM)	128 (≈ 333 µM)
CC(=O)OCC1=C(C(=O)O)N2C(=O)[C@@H](NC(=O)Cc3cccs3)[C@H]2SC1 [CEPHALOTHIN]	256 (≈ 646 µM)	> 256

Tested on: Campylobacter jejuni
Assay: Antibacterial activity against bla gene-positive and nitrocefin reaction-positive beta-lactamase harboring Campylobacter jejuni isolate P1093 by NCCLS agar doubling dilution method
Type: functional
Method in brief: as §1

SMILES	MIC [µg/mL]
CC1(C)S[C@@H]2[C@H](NC(=O)[C@H](C(=O)O)c3ccsc3)C(=O)N2[C@H]1C(=O)O [TICARCILLIN]	32 (≈ 83.2 µM)

Tested on: Campylobacter jejuni
Assay: Antibacterial activity against bla gene-positive and nitrocefin reaction-negative beta-lactamase harboring Campylobacter jejuni NCTC 11168 by NCCLS agar doubling dilution method
Type: functional
Method in brief: as §1

SMILES	MIC [µg/mL]
CC1(C)S[C@@H]2[C@H](NC(=O)[C@H](C(=O)O)c3ccsc3)C(=O)N2[C@H]1C(=O)O [TICARCILLIN]	2 (≈ 5.2 µM)

Tested on: Campylobacter jejuni
Assay: Antibacterial activity against bla gene-positive and nitrocefin reaction-positive beta-lactamase harboring Campylobacter jejuni isolate P1650 by NCCLS agar doubling dilution method
Type: functional
Method in brief: as §1

SMILES	MIC [µg/mL]
CC1(C)S[C@@H]2[C@H](NC(=O)[C@H](C(=O)O)c3ccsc3)C(=O)N2[C@H]1C(=O)O [TICARCILLIN]	64 (≈ 166 µM)

Tested on: Campylobacter jejuni
Assay: Antibacterial activity against Campylobacter jejuni by NCCLS agar doubling dilution method
Type: functional
Method in brief: as §4

SMILES	MIC50 [µg/mL]	MIC90 [µg/mL]
Cn1nnnc1SCC1=C(C(=O)O)N2C(=O)[C@@H](NC(=O)[C@H](O)c3ccccc3)[C@H]2SC1 [CEFAMANDOLE]	> 256	> 256
CC1(C)S[C@@H]2[C@H](NC(=O)[C@H](C(=O)O)c3ccsc3)C(=O)N2[C@H]1C(=O)O [TICARCILLIN]	64 (≈ 166 µM)	128 (≈ 333 µM)
CC(=O)OCC1=C(C(=O)O)N2C(=O)[C@@H](NC(=O)Cc3cccs3)[C@H]2SC1 [CEPHALOTHIN]	> 256	> 256

Tested on: Campylobacter jejuni
Assay: Antibacterial activity against bla gene-positive and nitrocefin reaction-positive beta-lactamase harboring Campylobacter jejuni isolate P286 by NCCLS agar doubling dilution method
Type: functional
Method in brief: as §3

SMILES	MIC [µg/mL]
CC1(C)S[C@@H]2[C@H](NC(=O)[C@H](C(=O)O)c3ccsc3)C(=O)N2[C@H]1C(=O)O [TICARCILLIN]	64 (≈ 166 µM)

Tested on: Campylobacter jejuni
Assay: Antibacterial activity against bla gene-positive and nitrocefin reaction-positive beta-lactamase harboring Campylobacter jejuni isolate P305 by NCCLS agar doubling dilution method
Type: functional
Method in brief: as §3

SMILES	MIC [µg/mL]
CC1(C)S[C@@H]2[C@H](NC(=O)[C@H](C(=O)O)c3ccsc3)C(=O)N2[C@H]1C(=O)O [TICARCILLIN]	128 (≈ 333 µM)

Tested on: Campylobacter jejuni
Assay: Antibacterial activity against bla gene-positive and nitrocefin reaction-positive beta-lactamase harboring Campylobacter jejuni isolate P285 by NCCLS agar doubling dilution method
Type: functional
Method in brief: as §3

SMILES	MIC [µg/mL]
CC1(C)S[C@@H]2[C@H](NC(=O)[C@H](C(=O)O)c3ccsc3)C(=O)N2[C@H]1C(=O)O [TICARCILLIN]	64 (≈ 166 µM)

Tested on: Campylobacter jejuni
Assay: Antibacterial activity against bla gene-negative and nitrocefin reaction-negative beta-lactamase harboring Campylobacter jejuni isolate P1962 by NCCLS agar doubling dilution method
Type: functional
Method in brief: as §1

SMILES	MIC [µg/mL]
CC1(C)S[C@@H]2[C@H](NC(=O)[C@H](C(=O)O)c3ccsc3)C(=O)N2[C@H]1C(=O)O [TICARCILLIN]	< 4

Tested on: Campylobacter jejuni
Assay: Antibacterial activity against Campylobacter jejuni isolate P338 harboring blaOXA-61::cat gene by NCCLS agar doubling dilution method
Type: functional
Method in brief: as §2

SMILES	MIC [µg/mL]
CC1(C)S[C@@H]2[C@H](NC(=O)[C@H](C(=O)O)c3ccsc3)C(=O)N2[C@H]1C(=O)O [TICARCILLIN]	4 (≈ 10.4 µM)

Tested on: Campylobacter jejuni
Assay: Antibacterial activity against bla gene-positive and nitrocefin reaction-positive beta-lactamase harboring Campylobacter jejuni isolate P1730 by NCCLS agar doubling dilution method
Type: functional
Method in brief: as §3

SMILES	MIC [µg/mL]
CC1(C)S[C@@H]2[C@H](NC(=O)[C@H](C(=O)O)c3ccsc3)C(=O)N2[C@H]1C(=O)O [TICARCILLIN]	32 (≈ 83.2 µM)

Tested on: Campylobacter jejuni
Assay: Antibacterial activity against bla gene-negative and nitrocefin reaction-positive beta-lactamase harboring Campylobacter jejuni isolate P843 by NCCLS agar doubling dilution method
Type: functional
Method in brief: as §1

SMILES	MIC [µg/mL]
CC1(C)S[C@@H]2[C@H](NC(=O)[C@H](C(=O)O)c3ccsc3)C(=O)N2[C@H]1C(=O)O [TICARCILLIN]	128 (≈ 333 µM)

Tested on: Campylobacter jejuni
Assay: Antibacterial activity against bla gene-positive and nitrocefin reaction-negative beta-lactamase harboring Campylobacter jejuni isolate P1699 by NCCLS agar doubling dilution method
Type: functional
Method in brief: as §1

SMILES	MIC [µg/mL]
CC1(C)S[C@@H]2[C@H](NC(=O)[C@H](C(=O)O)c3ccsc3)C(=O)N2[C@H]1C(=O)O [TICARCILLIN]	128 (≈ 333 µM)

From ChEMBL document CHEMBL1649560, “Beta-lactamase-mediated beta-lactam resistance in Campylobacter species: prevalence of Cj0299 (bla OXA-61) and evidence for a novel beta-Lactamase in C. jejuni” (2009)
